High-throughput results: PubChem, several laboratories
The list is not random: actives were taken first. Their share in the collection is about 1.9%.
PLCb3 inh – PLC-beta3 (human) inhibition, primary screen; Q01970; Purified PLC-beta3, fluorogenic substrate, fluorescence; inhibition, % at 12.2 µM; actives 0.18% (n = 370,000); AID 720704; in the data active = inhibition above about 11%;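 also: 0% = median of compound wells on plate and 100% = full blocker control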
procasp3 activ – activators of human procaspase-3. recombinant procaspase-3 D3A, Ac-DEVD-pNA absorbance 405 nm. AID 463141. actives 0.11% (n = 330,000). activation, % at 8.5 µM;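 active = activation above the mean of all tested compounds plus 3 SD, cut at about 21% in these data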;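 also: 0% = DMSO alone and 100% = DMSO wells spiked with extra 5 µM PC-3 D3A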
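Assay system: Procaspase-3 D3A mutant, all three cleavage aspartates alanine. Buffer or medium: Zinc-free HEPES saline buffer with Triton X-100. Times: 1 h compound preincubation, 2 h substrate hydrolysis at 25 °C. Measured by: 405 nm absorbance of p-nitroaniline, reads at 0 and 120 min. Read-out basis: percent activation relative to control range. Replicates: singlicate.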
PLCg1 inh – inhibitors of human phospholipase C gamma1; inhibition, % at 12.2 µM; purified PLC-gamma1, fluorogenic substrate, fluorescence; actives 0.84% (n = 370,000); P19174
proCasp7 act – activates human procaspase-7, counter-screen for procaspase-3 activators | P55210 | recombinant procaspase-7, Ac-DEVD-pNA absorbance 405 nm; D23A/D198A/D206A triple mutant, cannot self-cleave; scale: DMSO 0, 5 µM enzyme 100 | activation, % at 8.5 µM | actives 0.093% (n = 330,000) | AID 463210;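 active = percent activation above the screen-wide mean plus 3 SD, cut at about 25% in these data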
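System: Procaspase-7 triple mutant (PC-7 D3A); measure: % activation from two-timepoint absorbance difference, scaled to controls; times: 1 h compound preincubation, 2 h substrate cleavage, 25 °C; also added: Ac-DEVD-pNA substrate, 400 µM as added; measured by: Epi-absorbance of released pNA at 405 nm, two timepoints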
Arr AP2 block – inhibitors of human beta-arrestin and AP2 interaction | FITC-arrestin peptide / GST-AP2 beads, flow cytometry; AP2 beta2 appendage carries R879A mutation | inhibition, % at 10 µM | actives 0.31% (n = 340,000) | AID 504490;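 active = inhibition above a set limit, near 3 SD of compounds lacking own fluorescence, cut at about 54% in these data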;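 also: plate controls were DMSO wells for no effect and 5 µM unlabelled arrestin peptide for full effect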
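Test system: GST-tagged AP2 beta2-adaptin appendage (R879A) on 4 µm glutathione beads; also added: fluorescein-tagged arrestin peptide at 50 nM final; timing: 12 min plus 1 h, RT; signal: flow cytometry, FL1 (488/535 nm); read-out: percent drop in bead-associated FITC signal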
HGIII-sPLA2 inh – Blocks human group III sPLA2 activity; Q9NZ20; QFRET BODIPY PC-A2 liposome hydrolysis, fluorescence; inhibition, % at 12.2 µM; actives 0.56% (n = 370,000); AID 743126;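 active = inhibition above mean plus 3 SD of compounds lying within the high and low control bounds, cut at about 19% in these data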;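 also: 0% = median of test compound wells and 100% = no enzyme DMSO wells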
Target sequence (Q9NZ20 whole entry, looked up): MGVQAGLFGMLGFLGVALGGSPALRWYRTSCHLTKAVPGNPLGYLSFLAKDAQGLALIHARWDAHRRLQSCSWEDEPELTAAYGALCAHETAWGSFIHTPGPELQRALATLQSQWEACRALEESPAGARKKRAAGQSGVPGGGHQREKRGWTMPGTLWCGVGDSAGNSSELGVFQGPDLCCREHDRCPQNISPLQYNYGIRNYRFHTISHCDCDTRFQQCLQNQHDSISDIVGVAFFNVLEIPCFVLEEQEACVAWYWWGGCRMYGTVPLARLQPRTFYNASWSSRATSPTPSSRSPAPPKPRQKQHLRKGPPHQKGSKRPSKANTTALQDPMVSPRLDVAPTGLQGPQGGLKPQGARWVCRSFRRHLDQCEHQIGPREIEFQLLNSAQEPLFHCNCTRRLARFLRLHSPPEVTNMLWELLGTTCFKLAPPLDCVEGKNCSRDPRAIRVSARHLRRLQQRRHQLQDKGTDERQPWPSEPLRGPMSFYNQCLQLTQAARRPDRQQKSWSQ
PLCg1 ctr – inhibits human PLC-gamma1 in PLC-beta3 counter-screen; purified PLC-gamma1, fluorogenic substrate, fluorescence; shares compounds with PLCg1 inh; inhibition, % at 12.3 µM; AID 743258; actives 3.1% (n = 3,300)
PLCbeta3 conf – confirmation of human PLC-beta3 inhibitors; shares compounds with PLCg1 inh; purified PLC-beta3, fluorogenic substrate fluorescence; inhibition, % at 12.3 µM; actives 1% (n = 3,300); in the data active = inhibition above about 11%
* hit, by the source's call; / = no result shown. Rule as the data show it, unless noted: active = inhibition above about 9.5%; inactive = the rest.

SMILES | PLCb3 inh | procasp3 activ | PLCg1 inh | proCasp7 act | Arr AP2 block | HGIII-sPLA2 inh | PLCg1 ctr | PLCbeta3 conf
O=C(CNCc1ccccc1[N+](=O)[O-])N1CCC2(CC1)OCCO2 | -5.0 | / | -3.9 | / | / | 3.7 | / | /
CCCOc1ccc(-c2nc(CSCC(=O)NC3CC3)c(C)o2)cc1 | -1.1 | / | 0.1 | / | / | -4.8 | / | /
O=C(COC(=O)C1=COCCO1)Nc1ccccc1Oc1ccccc1 | 10.8* | 9.2 | 4.2 | -1.2 | 1.5 | -2.7 | -1.5 | 0.8
CCOCCn1c(CN2CCN(CCO)CC2)nc2c1c(=O)n(C)c(=O)n2C | 0.2 | 2.3 | 11.5* | -12.3 | -4.0 | 10.2 | -0.2 | -2.8
CN(CC(=O)Nc1ccc(Cl)c(C(F)(F)F)c1)C(=O)Cc1n[nH]c(=O)c2ccccc12 | -3.3 | -3.8 | 10.0* | -0.1 | -6.4 | -29.6 | -2.5 | 1.3
O=C(Nc1cccc(S(=O)(=O)Nc2ccc(Cl)cc2)c1)c1ccccn1 | -7.2 | 5.5 | 9.7* | 4.3 | 5.9 | -23.6 | -4.5 | -3.2
COC(=O)/C=C1\OCc2cccc(C)c21 | -2.4 | / | 2.6 | / | / | 11.6 | / | /
Cc1ccc(NC(=O)/C(C#N)=C/c2ccsc2)c(C)c1 | 10.9* | -1.4 | 5.2 | -3.1 | -2.0 | -0.1 | -6.8 | -3.3
Oc1ccc(/C=N/NC(=S)Nc2cccnc2)c(O)c1 | -127.5 | -19.2 | -111.8 | -13.2 | 6.6 | -7.2 | / | /
COc1ccc(NS(=O)(=O)c2cc(NC(=O)c3cccnc3Cl)ccc2N2CCCC2)cc1 | 0.2 | -1.5 | 10.0* | 0.6 | 20.5 | -2.8 | 1.7 | -7.0
COc1ccc(Cl)cc1NC(=O)CN(C)C(=O)C1CC(=O)N(Cc2ccc(C)cc2)C1 (stereo not given) | -0.5 | -0.7 | -1.7 | -0.3 | 1.9 | -12.4 | / | /
COc1ncccc1C(=O)NC1CCCc2c1cnn2-c1ccc(C)c(C)c1 (stereo not given) | -12.0 | -1.4 | -3.1 | -2.7 | 6.1 | -3.3 | / | /
O=C(Nc1ccccc1C(=O)Nc1ccc(Br)cn1)c1cccc([N+](=O)[O-])c1 | -6.9 | 0.7 | 10.4* | 16.2 | -6.9 | 12.0 | -9.2 | -1.9
O=C(CN1CCN(S(=O)(=O)c2cccc(Cl)c2)CC1)NCC1(N2CCOCC2)CCCCC1 | -2.7 | -9.3 | 0.5 | -10.8 | -0.1 | 8.1 | / | /
CCCN1CCCc2ccccc21 | -3.2 | 1.2 | -5.4 | 7.0 | 0.7 | 11.3 | / | /
Cc1cccc(C(=O)N2CCN(c3ccc([N+](=O)[O-])c(NCc4ccco4)c3)CC2)c1 | -1.6 | -7.5 | 9.5* | -38.1 | 27.4 | -16.9 | -1.7 | -1.4
CCOC(=O)C1(Cc2ccccc2)CCN(Cc2ccccc2OC)CC1 | 5.1 | / | 1.4 | / | / | -9.3 | / | /
COc1ccc(CNCCC(c2ccccc2)c2ccc(OC(C)C)cc2)cc1OC (stereo not given) | 6.8 | 4.3 | 10.5* | 2.0 | 8.5 | -7.8 | 1.5 | 4.5
CCOC(=O)NCc1ccc(S(=O)(=O)Nc2ccc(C)cc2)cc1 | 4.2 | -1.5 | 12.9* | 4.1 | 5.6 | -7.8 | -7.4 | -3.6
CN(CC(=O)Nc1cccc(F)c1)C(=O)Cc1n[nH]c(=O)c2ccccc12 | 1.7 | 0.3 | 0.0 | 3.1 | 1.4 | 1.4 | / | /
O=C(O)c1ccccc1/C=N/Nc1ccc(S(=O)(=O)N2CCCC2)cc1[N+](=O)[O-] | -4.5 | -0.7 | 5.6 | 0.6 | -9.9 | 1.9 | / | /
COc1ccc(NCc2ccc([N+](=O)[O-])s2)cc1 | -3.6 | -8.4 | 1.1 | 0.8 | 31.4 | 9.4 | / | /
CCCNC(=O)COC(=O)c1ccccc1OCC(=O)Nc1ccc(Br)cc1 | 1.6 | -8.6 | -1.3 | -6.1 | 34.1 | 13.2 | / | /
Oc1ccc(/C=N/NC(=S)Nc2cccnc2)c(O)c1O | -4.0 | / | 11.5* | / | 17.1 | -5.3 | -4.6 | -8.4
O=C1Nc2ccccc2-n2nnnc2C1N1CCN(C(=O)c2ccco2)CC1 (stereo not given) | -3.7 | / | 1.2 | / | / | 2.4 | / | /
